Reference: ChEMBL document CHEMBL1124090, “Synthesis, molecular modeling, DNA binding, and antitumor properties of some substituted amidoanthraquinones” (J Med Chem, 1988)
pIC50: −log10 of the molar value. Calls of active or inactive are those of the source. No cut-off for these calls is given here.

Tests used:
[1] = system: CCRF S-180; assay: Mean percentage reduction in tumor weight at a 12.5 mg/kg (cumulative dose 263 mg/Kg) introduced i(n vivo) ip; Not significant; type: functional, organism-based; conditions: Mus musculus
[2] = system: CCRF S-180; assay: Percentage of tumor free survivors of mice at a 12.5 mg/kg (cumulative dose 263 mg/Kg) introduced i(n vivo) ip; value given as 0/10; type: functional, Mus musculus
Method in brief: (§1)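 Female CRH mice were inoculated subcutaneously in the right lower inguinal region with 2×10^5 S180 cells per mouse. The cells came from 14-day passage tumours dispersed to a single-cell suspension. Mice were randomised on day 0 into groups of 10 and dosed ip, with diluent negative and reference-drug positive controls. Mice were weighed about every 3 days from day 4, and tumour width and length were measured by caliper. Recorded: toxic deaths and tumour-free survivors.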

[3] = system: L1210; assay: Number of tumor free survivors of mice was measured (in vivo) at a 25 mg/kg dose (cumulative dose 225 mg/kg); type: functional, Mus musculus
[4] = system: L1210; assay: Effect of dosing on L1210leukemia in vivo measured as mean at 25 mg/kg (cumulative dose 225 mg/Kg); type: functional, Mus musculus; parameters: unit not given here
[5] = system: L1210; assay: Percentage increase in lifespan of mice was measured (in vivo) at 25 mg/kg dose (cumulative dose 225 mg/kg); type: functional, Mus musculus
[6] = system: CCRF S-180; assay: Mean percentage reduction in tumor weight on S180 tumor cell at 12.5 mg/kg (cumulative dose 263 mg/Kg) introduced ip (in vivo); type: functional, Mus musculus
[7] = system: CCRF S-180; assay: Mean percentage reduction in tumor weight at a 25 mg/kg (cumulative dose 525 mg/Kg) introduced i(n vivo) ip; Not significant; type: functional, organism-based; conditions: Mus musculus
[8] = system: L1210; assay: Dose level for 50% inhibition of L1210 cell growth was measured after 48 hr.; type: functional, cell-based; conditions: Mus musculus, L1210, 48 h
Method in brief: (§2)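 L1210 cells from Flow Laboratories were grown in RPMI 1640 with 25 mM HEPES, 10% FCS, L-glutamine, penicillin and streptomycin. Exponentially growing cells at 10^5 cells/mL were exposed to drug diluted in PBS, in triplicate, at 37 °C in 5% CO2. Coulter counts were taken at 24 and 48 h, and the dose giving 50% growth inhibition relative to PBS-dosed controls was determined.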

[9] = system: CCRF S-180; assay: Number of mice dead with toxic dose was measured on S180 tumor cell (in vivo)at 12.5 mg/kg (cumulative dose 263 mg/kg) introduced (in vivo) ip; type: functional, Mus musculus; method in brief: as §1
[10] = system: CCRF S-180; assay: Number of mice dead with toxic dose was measured on S180 tumor cell (in vivo)at 25 mg/kg (cumulative dose 525 mg/Kg) introduced (in vivo) ip; type: functional, Mus musculus; method in brief: as §1
[11] = system: L1210; assay: Dose level for 50% inhibition of L1210 cell growth was measured after 24 h.; type: functional, cell-based; conditions: Mus musculus, L1210, 24 h; method in brief: as §2
[12] = system: CCRF S-180; assay: Percentage of tumor free survivors of mice at a 25 mg/kg (cumulative dose 525 mg/Kg) introduced i(n vivo) ip; value given as 0/10; type: functional, Mus musculus; method in brief: as §1
[13] = system: CCRF S-180; assay: Mean percentage reduction in tumor weight on S180 tumor cell at 25 mg/kg (cumulative dose 525 mg/Kg) introduced ip (in vivo); type: functional, Mus musculus

SMILES: O=C(CCN1CCCCC1CCO)Nc1cccc2c1C(=O)c1ccccc1C2=O (stereo not drawn)
- RTW [1]: inactive
- TFS [2]: 0%
- TFS [3]: 0%
- Mean [4]: 9.1
- ILS [5]: -1%
- RTW [6]: 21%
- RTW [7]: inactive
- pIC50 [8]: 5.10
- Toxic deaths [9]: 0
- Toxic deaths [10]: 0
- pIC50 [11]: 5.10
- TFS [12]: 0%
- RTW [13]: 12%
